Where “and” joins values, the source holds several entries; their conditions need not be identical. Equal entries are not always repeated. Results filed as inconclusive are left out. Calls of active or inactive are those of the source.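 How the source made its calls: active means every repeat run gives a falling-signal curve whose half-maximal concentration stays within the set limit; inconclusive means runs disagree, flat moderate inhibition, or unreliable fit; inactive means flat weak response, opposite effect, or too weak.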

This note sets out measurements from PubChem BioAssay AID493149 (Broad Institute, 2011).

Test system in one test: not listed separately
In words: Candida CaCi-8 growth reduction under fluconazole – CaCi-8 strain, Alamar Blue, dry powder, set 9, dose response (AID 493149). Particulars: C. albicans CaCi-8 + fluconazole, Alamar Blue growth, 48 h; at 19.5 µM (top of the series). Summed up: (§1)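 System: fluconazole-resistant C. albicans strain CaCi-8; Times: 48 h compound growth at 37 °C, 2 h RT dye; Technique: Alamar Blue fluorescence, 1:200 final, Ex 544 nm, Em 590 nm.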
Consider `COC(=O)Cn1nc(-c2cncnc2)c2ccccc21`, for which the activity change, negative = inhibition was -4.22% (inactive).

Still in this test, the particulars now being: C. albicans CaCi-8 + fluconazole, Alamar Blue growth, 48 h; at 26 µM (top of the series).
On to `CC(C)(C)OC(=O)Cn1nc(-c2ccccc2)c2ccccc21`, for which the activity change, negative = inhibition is 14.2% (inactive). Consider `COC(=O)Cn1nc(-c2ccc(C(F)(F)F)cc2)c2ccccc21`, for which the activity change, negative = inhibition is -7.01% (inactive).

Regarding `O=C(Cn1nc(-c2ccccc2)c2ccccc21)Oc1ccccc1`, the activity change, negative = inhibition is -1.98% (inactive).

Regarding `COC(=O)Cn1nc(-c2ccccc2)c2ccc(C#N)cc21`, the activity change, negative = inhibition is -13.5% (inactive). Still for that read-out and setting: as for `CC(C)OC(=O)Cn1nc(-c2ccccc2)c2ccccc21`, the figure is 6.95% (inactive). For `c1ccc(-c2nn(Cc3nn[nH]n3)c3ccccc23)cc1`, the activity change, negative = inhibition is -10.1% (inactive).

For `N#CCn1nc(-c2ccccc2)c2ccccc21`, the activity change, negative = inhibition is -24.1% (inactive).

For `c1ccc(-c2nn(Cc3ncco3)c3ccccc23)cc1`, the activity change, negative = inhibition was 4.54% (inactive).

Take `CCOC(=O)Cn1nc(-c2ccccc2)c2ccccc21`: the activity change, negative = inhibition was -1.88% (inactive). `COC(=O)CCn1nc(-c2ccccc2)c2ccccc21`: the activity change, negative = inhibition is -11.6% (inactive).

Another test relates to C. albicans CaCi-8 + fluconazole, Alamar Blue growth, 48 h. The description is as above.
Conditions: not given
The procedure, abridged: as §1
As usually defined, the AC50 is the concentration at which the activity in the assay is half-maximal. For `COC(=O)Cn1nc(-c2ccccc2)c2cc(F)ccc21`, the concentration at half-maximal activity (AC50) was 6.98 µM. The same measure, in the same setting: as for `COC(=O)Cn1nc(-c2cccc(F)c2)c2ccccc21`, the figure is 2.14 µM; as for `COC(=O)Cn1nc(-c2ccc(OC)cc2)c2ccccc21`, 8.3 µM; as for `COC(=O)Cn1nc(-c2ccccc2)c2cc(C)ccc21`, 5.33 µM. Same read-out and setting: as for `COC(=O)Cn1nc(-c2ccccc2)c2ccccc21`, the figure is 2.18 µM; as for `O=C(Cn1c2ccccc2c2nc3n(c(=O)c21)CCS3)N1CCCC1`, 1.65 µM and 3.48 µM. Same read-out and setting: as for `COC(=O)Cn1c2ccccc2c2nc3n(c(=O)c21)CCS3`, the figure is 8.51 µM; as for `COC(=O)[C@@H](C)n1nc(-c2ccccc2)c2ccccc21` (racemic), 15.9 µM; as for `COC(=O)Cn1nc(-c2cccc(C)c2)c2ccccc21`, 1.34 µM.

On to `COC(=O)Cn1nc(-c2ccccc2)c2ccc(Cl)cc21`, for which the half-maximal activity concentration (AC50) was 8.57 µM. The same measure, in the same setting: for `COC(=O)Cn1nc(-c2ccccc2)c2ccc(OC)cc21` the value was 12.7 µM; for `COC(=O)Cn1nc(-c2ccccc2OC)c2ccccc21`, 10.2 µM; for `COC(=O)Cn1nc(-c2ccc(F)cc2)c2ccccc21`, 8.21 µM. On the same count and under the same terms, for `COC(=O)Cn1nc(-c2ccccc2)c2cc(OC)ccc21` the value was 18.6 µM; for `COC(=O)Cn1nc(-c2ccccc2)c2ccc(C)cc21`, 7.29 µM. The same measure, in the same setting: as for `COC(=O)Cn1nc(-c2ccccc2C)c2ccccc21`, the figure is 6.96 µM; as for `COC(=O)Cn1nc(-c2cccc(OC)c2)c2ccccc21`, 1.2 µM; as for `COC(=O)Cn1nc(-c2ccccc2)c2ccc(F)cc21`, 8.34 µM.
